From PubChem
Rows were chosen to be rich in hits. Some 1.9% of all compounds tested hit in one or more screens of this group.
FN deposit inh: fibronectin deposition inhibition. AH1F fibroblasts, Alexa488-fibronectin deposition fluorescence, overnight. inhibition, % at 12.6 µM. actives 0.086% (n = 350,000);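 active means mean inhibition across replicates of 30% or more, regardless of how many single replicates reach that level; inconclusive means mean under 30% yet at least half of replicates reach 30%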;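 further: positive control wells lacked labelled fibronectin entirely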
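Material: AH1F fibroblast monolayer depositing Alexa488-labelled fibronectin into matrix / Amount: 10000 AH1F cells per well / Signal: fluorescence 485/525 nm / Medium: DMEM, 2% serum / Compound: single dose, pinned / Incubation: 1 h cell adhesion before compound, then overnight fibronectin incubation / Reagent: Alexa488-FN, 24 nM final / Read-out: inhibition of fibronectin deposition signal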
XiGFP reactiv: X-chromosome reactivation activator; XiGFP mouse fibroblasts, % GFP-positive cells imaging, 3 d; cells co-treated with 5-aza-dC sensitizer; scaled so ellipticine positive control = 100%; activation, % at 7.58 µM; actives 0.055% (n = 360,000);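 active means mean normalized replicate activation at least 10% and every replicate at or above 10%; inconclusive means only one of the two criteria met; inactive means mean below 10% and not all replicates reach 10%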;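 further: 0% = median of on-plate neutral control wells and 100% = ellipticine 6 µM median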
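Material: XiGFP fibroblasts, SV40-immortalized; Buffer or medium: DMEM containing 5-aza-dC; Compound dosing: single point; Times: 3 days compound exposure.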
Cneo AK release: causes C. neoformans cell lysis; adenylate kinase release luminescence, 4 h; normalised: neutral wells 0, clomiphene wells 100; lysis activity, % at 15 µM; actives 0.2% (n = 360,000); AID 651654;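 active means mean lysis activity across replicates of at least 80%, whatever share of replicates individually reach that level; inactive means mean lysis activity below 80%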
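Assay system: log-phase C. neoformans yeast / Quantity: yeast cell density of 5 × 10^6 cells/mL / Medium: fresh YPD growth medium / Compound: single dose / Timing: static 4 h at 37 °C with compound, 1 h detection / Measured by: adenylate kinase release luminescence / Read-out: lysis from increased AK signal / Benchmarks: Clomiphene as positive lysis control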
F508del corr: CFTR F508del correction in bronchial cells; CFBE cells, YFP halide quenching; stimulated with forskolin plus potentiator P3; % fluorescence drop versus neutral controls; activity (quench increase), % at 7.58 µM; actives 0.36% (n = 350,000); AID 720511;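 active means mean added fluorescence quench of at least 8% versus neutral control, with both replicates also reaching 8%; inconclusive means only one of the mean or replicate conditions met; inactive means mean below 8% and not both replicates reaching 8%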;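 further: cells transiently co-express mutant CFTR-F508del with the halide-sensitive YFP; corrector assay measuring rescue of mutant channel to the surface after 24 h compound exposure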
PGC1a acetyl inh: PGC1a acetylation modulation, inhibitor mode; U2OS PGC1a acetylation, AlphaScreen anti-acetyl-lysine; with virally co-expressed GCN5 acetyltransferase; inhibition, % at 15.6 µM; AID 651687; actives 0.17% (n = 350,000);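 active means every replicate shows inhibition of at least 40%; inconclusive means mean inhibition at least 40% but some replicate below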;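 further: 0% = neutral control wells and 100% = positive control wells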
DENV2 CPE: DENV2-induced cell death inhibition | DENV2-infected cells, cytopathic effect rescue, plate reader | AID 651640 | actives 1.7% (n = 350,000) | CPE inhibition, % at 9.99 µM; in the data active means CPE inhibition above about 20%, passing the limit was not always enough; inconclusive means no clear call, values can overlap the other calls; tested in BHK-21 cells;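 further: 0% = median of neutral control wells and 100% = median of positive control wells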
* = called active by the depositor; ? = inconclusive; nt = not tested or not shown; ! = repeats disagree.

SMILES | FN deposit inh | XiGFP reactiv | Cneo AK release | F508del corr | PGC1a acetyl inh | DENV2 CPE
C[C@H]1CN([C@@H](C)CO)C(=O)Cc2cc(NC(=O)CCCCCC(=O)Nc3ccccc3N)ccc2O[C@H]1CN(C)C(=O)Nc1ccccc1 | nt | 0 | 94* | -3 | 9 | -5
COc1ccc(NC(=O)N(C)C[C@H]2OCCCC[C@H](C)Oc3ccc(NS(C)(=O)=O)cc3C(=O)N([C@@H](C)CO)C[C@H]2C)cc1 | nt | 0 | 47 | -2 | 18 | -6
C[C@@H]1CN([C@H](C)CO)C(=O)c2cc(NC(=O)CCC(F)(F)F)ccc2O[C@@H](C)CCCCO[C@@H]1CN(C)C(=O)c1ccncc1 | -9 | 0 | 89* | 3 | 6 | 17
O=C(CC1CC1)N[C@@H]1C[C@@H]2O[C@@H](CO)CC[C@@H]2O[C@@H]1CCc1ccc(C#Cc2ccccc2)cc1 | nt | nt | nt | 2 | 5 | 4
CCC(=O)Nc1ccc2c(c1)C(=O)N(C)C[C@@H](OC)[C@H](C)CN(CC1CC1)[C@H](C)CO2 | -4 | 0 | -6 | 1 | -2 | ?
O=C(c1ccccc1)N1CC[C@H]2[C@H](CO)Nc3ccc(C#Cc4ccccc4F)cc3[C@H]21 | 16 | 1 | nt | -3 | -6 | 32*
O=C(CCNS(=O)(=O)c1ccccc1C(F)(F)F)N1CCCCCCC1 | 1 | 0 | 1 | -2 | nt | 13
CCC(=O)N1C[C@H](C)[C@H](OC)CN(C)C(=O)c2cc(NC(=O)NC3CCCC3)ccc2OC[C@H]1C | 6 | 0 | nt | -3 | 7 | 4
O=C(NC(=S)Nc1cccc2c(O)cccc12)c1ccco1 | nt | 0 | -2 | -2 | -8 | -9
C[C@H]1CN([C@@H](C)CO)C(=O)Cc2cc(NS(C)(=O)=O)ccc2O[C@H]1CN(C)C(=O)Nc1ccc(F)cc1 | -16 | 0 | -2 | -2 | -2 | ?
C[C@H](CO)N1C[C@H](C)[C@@H](CN(C)Cc2ccccc2)OCCCC[C@H](C)Oc2ccc(NC(=O)c3ccccc3)cc2C1=O | 1 | 0 | -14 | 1 | -19 | -11
CNC[C@H]1Oc2c(NC(=O)Cc3ccccc3)cccc2C(=O)N([C@H](C)CO)C[C@@H]1C | -3 | -1 | nt | nt | nt | nt
O=C(N[C@@H]1CC[C@@H](CCNS(=O)(=O)c2cccc(Cl)c2)O[C@H]1CO)c1ccccc1 | nt | 0 | -4 | -3 | 1 | 77*
O=C(Nc1cccc(F)c1)N1CCCCN2[C@@H](CO)[C@H](c3ccc(C#CC4CC4)cc3)[C@@H]2C1 | nt | 0 | 1 | 8.6* | -14 | 3
COc1cc2c(cc1OC)[C@@]1(c3ccccc3)CCCC[C@H]1[C@@H]2NC(=O)C(F)(F)F | 3 | 0 | nt | -1 | nt | 20*
NS(=O)(=O)c1ccc2nc(NC(=O)c3ccc4ncsc4c3)sc2c1 | nt | nt | 6 | nt | nt | nt
COc1cccc(C(=O)N2C[C@@H]3[C@H](c4ccccc42)[C@H](CO)N3Cc2cccnc2)c1 | nt | 0 | -4 | 0 | 7 | ?
COCCNC(=O)CS(=O)Cc1nc(-c2ccc(Cl)cc2)oc1C (stereo not drawn) | -8 | 0 | 3 | 0 | -3 | 64*
C[C@H]1CCCCO[C@H](CN(C)Cc2ccc(Cl)c(Cl)c2)[C@@H](C)CN([C@@H](C)CO)C(=O)c2cc(N(C)C)ccc2O1 | nt | nt | 5 | 3 | 24 | -6
Cc1ccc(S(=O)(=O)N(C)C[C@H]2Oc3ccc(NC(=O)Cn4cnnn4)cc3CC(=O)N([C@@H](C)CO)C[C@H]2C)cc1 | 6 | 0 | -2 | -2 | -12 | -8
CC(=O)OCC1=C(C(=O)O)N2C(=O)C(NC(=O)Cn3nc(C(F)F)c(Cl)c3C)C2SC1 (stereo not drawn) | 6 | 0 | -4 | 2 | nt | 2
CC1CCc2nc(NC(=O)c3cc(C(C)(C)C)nn3C)sc2C1 (stereo not drawn) | 2 | 0 | -2 | 6 | 4 | 19
Cc1ccc(S(=O)(=O)N(C)[C@H]2C[C@H]3c4cc(-c5ccc6c(c5)OCO6)ccc4CCN3C[C@H]2[C@H](C)O)cc1 | -13 | 0 | nt | -1 | nt | 32*
CCOC(=O)C1CCCN(C(=O)CSc2ccc(Br)cc2)C1 (stereo not drawn) | nt | nt | nt | nt | 78* | nt
O=C(C[C@@H]1C[C@@H]2c3cc(NC(=O)Nc4ccc(F)cc4)ccc3O[C@@H]2[C@H](CO)O1)NC1CCCC1 | -1 | 0 | -2 | -2 | 3 | 17
SMILES | FN deposit inh | XiGFP reactiv | Cneo AK release | F508del corr | PGC1a acetyl inh | DENV2 CPE
COc1ccc2c3c(n(C)c2c1)[C@H](CO)N(C(C)=O)CC31CCN(C(=O)Nc2ccc(F)cc2)CC1 | nt | 0 | nt | nt | nt | nt
C=CCNC(=O)[C@H]1[C@@H]2C(=O)O[C@@H](c3ccccc3)[C@@H](c3ccccc3)N2[C@@H](c2ccc(O)cc2)[C@]12C(=O)N(C(=O)OCCOC)c1ccc(C#Cc3ccc(OC)cc3)cc12 | nt | nt | -7 | -1 | 5 | 11
O=C(C[C@H]1C[C@@H]2c3cc(NC(=O)CC4CC4)ccc3O[C@@H]2[C@H](CO)O1)NCc1ccccc1 | -7 | 0 | 0 | -1 | -1 | 98*
CCCNC(=O)N[C@@H]1CC[C@@H](CC(=O)NCCc2ccccc2)O[C@H]1CO | -4 | 0 | 3 | 2 | -1 | -2
C[C@H]1CN([C@@H](C)CO)C(=O)c2cc(NC(=O)Cn3cnnn3)ccc2O[C@H]1CN(C)Cc1ccc(-c2ccccc2)cc1 | nt | 0 | 9 | 4 | 2 | 33*
CN(C)CC(=O)Nc1ccc2c(c1)[C@@H]1C[C@@H](CC(=O)NCc3ccc4c(c3)OCO4)O[C@H](CO)[C@@H]1O2 | -12 | 0 | 1 | 2 | -5 | -3
CN1C(=O)c2cc(NC(=O)Cc3ccccc3)ccc2OC[C@@H]2O[C@H](CC(=O)NCc3ccc(Cl)cc3)CC[C@H]21 | 1 | 0 | -2 | 10* | -8 | 4
O=[N+]([O-])c1ccccc1S(=O)c1ccccc1[N+](=O)[O-] | 2 | 0 | nt | -2 | nt | 32*
COc1ccc(S(=O)(=O)N[C@H]2CC[C@H](CC(=O)NCCc3ccncc3)O[C@H]2CO)cc1 | nt | 0 | -5 | 4 | 9 | 23*
C[C@@H]1CN([C@@H](C)CO)C(=O)c2cc(NC(=O)Nc3ccc4c(c3)OCO4)ccc2O[C@H]1CN(C)Cc1ccc(Oc2ccccc2)cc1 | 1 | 0 | 89* | -1 | -5 | ?
C[C@H]1CN([C@@H](C)CO)S(=O)(=O)c2ccc(C#Cc3ccccc3)cc2O[C@@H]1CN(C)C(=O)c1ccccn1 | 4 | -1 | nt | 0 | 9 | 8
